SENP8 block-1: SENP8 protease inhibition | 330,000 compounds, 1.2% hits | purified SENP8, Z-RLRGG-aminoluciferin cleavage, luminescence | inhibition, % at 10 µM | Q96LD8; in the data active means inhibition above about 50%
SENP6 block: SENP6 protease inhibition | inhibition, % at 10 µM | Recombinant SENP6 catalytic domain, aminoluciferin luminescence | Q9GZR1 | 330,000 compounds, 1.8% hits;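 active means inhibition above about 50% at the single tested dose, limit read from the data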;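 further: plate controls were DMSO wells with enzyme for no effect and DMSO wells lacking enzyme for full effect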
SENP1 FRET inh: SENP1 (human) catalytic domain inhibition; Q9P0U3; recombinant SENP1 catalytic domain, CyPet-SUMO1-YPet FRET cleavage; inhibition, % at 10 µM; 360,000 compounds, 0.21% hits; AID 624204;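 active means inhibition at least 30% at 10 µM, raw YFP signal under a set limit, fluorescence ratio 0.5 to 1.5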;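 further: 0% = enzyme with DMSO and 100% = no enzyme wells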
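Test system: human SENP1 catalytic domain; medium: Tris pH 8 buffer plus EDTA, NaCl, BME, BSA, NP40, catalase; incubation: 50 min reaction at room temperature; technique: FRET, CFP and YFP emission; controls: no-enzyme low control and enzyme-plus-DMSO high control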
SENP7 block: inhibitors of human SENP7 protease; 330,000 compounds, 1.5% hits; Q9BQF6; recombinant SENP7, Z-RLRGG-aminoluciferin luminescence, 40 min; AID 434973; inhibition, % at 5 µM;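 active means inhibition above about 50% at the single test dose, limit read from the data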;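 further: plate controls were DMSO with enzyme for no effect and no enzyme buffer wells for full effect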
Apaf1 inhib: inhibitors of human Apaf-1 apoptosome. reconstituted apoptosome caspase-3 activity, DEVD-Rh110 fluorescence. inhibition, % at 20 µM. 330,000 compounds, 0.71% hits. AID 489030; active means inhibition of at least 40% at 20 µM;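 further: plate controls were DMSO wells for no effect and DEVD-CHO caspase inhibitor wells for full effect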
Target sequence (O14727 whole entry, looked up): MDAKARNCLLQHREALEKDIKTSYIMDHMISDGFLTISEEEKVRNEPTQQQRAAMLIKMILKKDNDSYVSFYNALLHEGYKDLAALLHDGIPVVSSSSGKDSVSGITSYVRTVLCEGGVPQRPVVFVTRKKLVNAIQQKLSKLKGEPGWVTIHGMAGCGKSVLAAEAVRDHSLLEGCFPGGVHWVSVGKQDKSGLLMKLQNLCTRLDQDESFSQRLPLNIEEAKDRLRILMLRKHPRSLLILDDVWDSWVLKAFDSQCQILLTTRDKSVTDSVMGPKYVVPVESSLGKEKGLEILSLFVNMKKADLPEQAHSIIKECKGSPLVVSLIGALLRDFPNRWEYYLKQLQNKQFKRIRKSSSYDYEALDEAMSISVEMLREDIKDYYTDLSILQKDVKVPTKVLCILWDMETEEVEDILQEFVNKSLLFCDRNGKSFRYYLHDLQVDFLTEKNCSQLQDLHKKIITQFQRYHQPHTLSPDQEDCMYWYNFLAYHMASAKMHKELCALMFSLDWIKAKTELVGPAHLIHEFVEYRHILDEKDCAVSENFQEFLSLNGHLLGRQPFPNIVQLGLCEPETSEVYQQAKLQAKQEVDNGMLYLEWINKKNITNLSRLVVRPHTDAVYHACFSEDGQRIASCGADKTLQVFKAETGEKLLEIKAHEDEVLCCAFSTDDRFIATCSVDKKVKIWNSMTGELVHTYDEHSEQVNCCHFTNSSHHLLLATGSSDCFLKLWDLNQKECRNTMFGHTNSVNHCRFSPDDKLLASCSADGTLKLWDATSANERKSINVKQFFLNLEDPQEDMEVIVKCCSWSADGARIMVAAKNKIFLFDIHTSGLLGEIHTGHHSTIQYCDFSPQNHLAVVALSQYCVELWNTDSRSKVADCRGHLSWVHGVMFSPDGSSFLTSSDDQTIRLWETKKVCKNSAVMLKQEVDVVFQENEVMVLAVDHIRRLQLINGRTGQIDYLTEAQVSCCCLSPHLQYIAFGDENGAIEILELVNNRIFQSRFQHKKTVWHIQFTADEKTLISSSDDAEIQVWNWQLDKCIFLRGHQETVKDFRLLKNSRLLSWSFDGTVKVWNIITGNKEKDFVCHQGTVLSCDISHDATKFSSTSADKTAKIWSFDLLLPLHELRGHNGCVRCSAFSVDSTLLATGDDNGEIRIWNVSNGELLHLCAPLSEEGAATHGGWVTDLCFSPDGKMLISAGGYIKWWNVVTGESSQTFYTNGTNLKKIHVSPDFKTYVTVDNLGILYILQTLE
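Material: cell-free apoptosome with Apaf-1, procaspase-3 and caspase-9; Buffer or medium: Hepes pH 7.5 with detergent and BSA; Reagent: cytochrome c trigger plus (Z-DEVD)2-Rh110 caspase-3 substrate; Times: compound with Apaf-1, dATP, procaspase-3 30 min, then 50 min reaction, room temperature; Technique: Rh110 fluorescence intensity.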
SENP8 block-2: SENP8 (human) protease inhibition | Q96LD8 | recombinant SENP8, Nedd8 substrate fluorescence | inhibition, % at 20 µM | 360,000 compounds, 0.64% hits | AID 602440; in the data active means inhibition mostly above about 40%, no sharp cut-off; inactive means mostly below about 27%
SENP8 confirm: confirmation of human SENP8 protease inhibitors | Recombinant SENP8, Z-RLRGG-aminoluciferin luminescence, 60 min | shares compounds with SENP7 block | 6,200 compounds, 40% hits | inhibition, % at 12.5 µM;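 active means mean inhibition across replicates above about 50%, limit read from the data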
SENP6 confirm: human SENP6 inhibition, confirmed. shares compounds with SENP7 block. recombinant SENP6, Z-RLRGG-aminoluciferin luminescence. inhibition, % at 12.5 µM. 6,200 compounds, 58% hits. AID 488915
SENP7 conf: human SENP7 inhibition, confirmed; shares compounds with SENP7 block; recombinant SENP7, Z-RLRGG-aminoluciferin luminescence, 40 min; inhibition, % at 12.5 µM; 6,200 compounds, 69% hits; AID 488917
Casp3 select: selectivity test for SENP inhibitors: human caspase-3 inhibition; shares compounds with SENP7 block; purified caspase-3, Z-DEVD-aminoluciferin luminescence, 60 min; inhibition, % at 12.5 µM; 6,200 compounds, 60% hits; AID 488918;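 active means mean inhibition above about 50%, limit read from the data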;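 further: plate controls were enzyme with DMSO for no effect and wells without caspase-3 for full effect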
Luc interf: interferes with luciferase luminescence in SENP counter-screen | shares compounds with SENP7 block | Pre-incubated SENP8/Z-RLRGG-aminoluciferin, luciferase luminescence interference | inhibition, % at 12.5 µM | 6,200 compounds, 39% hits;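 active means mean inhibition above about 50% when retested at one dose, limit read from the data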;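 further: plate controls were DMSO wells with completed reaction for no effect and substrate without enzyme for full effect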
An asterisk follows results filed as active; i = inactive; / = no result given. Sampled rows, rich in hits. Any-hit rate of the full collection: about 2.9%.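 How the source made its calls, unless noted: active means mean inhibition above about 50% in the one-dose retest (limit read from the data); inactive means the rest.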

SMILES	SENP8 block-1	SENP6 block	SENP1 FRET inh	SENP7 block	Apaf1 inhib	SENP8 block-2	SENP8 confirm	SENP6 confirm	SENP7 conf	Casp3 select	Luc interf
CC(=O)C1=CCC(c2ccc(Cl)c(Cl)c2)N(S(=O)(=O)c2ccc(C)cc2)C1 (centres undefined)	/	/	0	/	/	9	/	/	/	/	/
COc1ccc(NC(=O)C(c2ccccc2F)n2c(=O)c(-c3ccco3)nc3ccccc32)cc1 (centres undefined)	/	/	-16	/	/	-279	/	/	/	/	/
O=c1oc2ccc3ccccc3c2cc1-c1nc2ccccc2o1	10	-12	-23	-3	5	-270	/	/	/	/	/
CCOC(=O)c1sc(=NC(=O)c2cccs2)n(C)c1C	4	-21	-1	55*	-7	-427	17	10	17	45	1
COC(=O)c1c(NC(=O)c2ccccc2)sc(C(N)=O)c1C	4	-9	-3	-6	-8	-281	/	/	/	/	/
c1ccc(OCCNc2ccn3nc(-c4ccc(OCCN5CCOCC5)cc4)cc3n2)cc1	/	/	0	/	/	i	/	/	/	/	/
CCN(Cc1ccccc1)S(=O)(=O)c1ccc(C(=O)N(CCCN(C)C)c2nc3ccc(F)cc3s2)cc1	-7	-28	2	19	21	14	/	/	/	/	/
COC(=O)c1sc(NC(=O)c2ccco2)nc1C	22	39	2	28	-11	-28	/	/	/	/	/
Cc1cccc2cc(C(c3nnnn3CC3CCCO3)N3CCc4ccccc4C3)c(=O)[nH]c12 (centres undefined)	38	67*	/	49	79*	/	-1	27	6	9	3
O=S(=O)(N/N=C/c1ccc2c(c1)OCCO2)c1ccccc1	-4	-6	2	-6	-8	9	/	/	/	/	/
Cc1ccc(OCC(=O)Nc2cccc(C)n2)c(C)c1	45	74*	1	65*	12	0	30	67*	90*	69*	22
COc1ccc(-c2noc(-c3ccc4c(c3)OCO4)n2)cc1	6	-50	-3	73*	2	-24	38	33	47	61*	22
Cc1cccc(CN2CCC(n3nccc3NC(=O)CCCc3ccccc3)CC2)n1	2	6	-3	2	5	13	/	/	/	/	/
COCCNC(=O)C1CCCN(C(=O)/C=C/c2ccccc2)CC1 (centres undefined)	/	/	3	/	/	12	/	/	/	/	/
COc1cccc(/C=C2\Oc3ccc(O)cc3C2=O)c1O	56*	71*	-27	64*	13	-175	72*	69*	90*	72*	16
CCSc1nsc(NC(=O)Nc2ccc(F)cc2F)n1	22	52*	0	12	-95	3	25	23	65*	34	15
Cc1cc(C(=O)Nc2cc(C(C)(C)C)on2)c(C)o1	64*	73*	-1	71*	-4	2	15	25	44	51*	11
COc1ccc(NC(=O)Nc2cc(C)ccn2)cc1	/	/	2	/	/	24	/	/	/	/	/
Cc1cccnc1Nc1nc(-c2ccc(O)c(O)c2)cs1	92*	92*	3	66*	19	11	89*	89*	96*	45	86*
Cc1ccc(/C=N/Nc2nnc(Cl)c3ccccc23)cc1	86*	93*	2	95*	10	-10	44	49	42	37	17
C=CCn1c(Br)nc2c1c(=O)n(C)c(=O)n2C	-1	-11	1	0	-9	9	/	/	/	/	/
CCCN(CCC)Cc1cc(=O)oc2cc(C)cc(C)c12	/	/	1	/	/	10	/	/	/	/	/

Screening results (PubChem)
